Several values for one entry are separate records, joined by “and”; a condition that tells them apart may be missing. Equal values may be shown once.
What was measured:
Histone deacetylase = assay: Inhibitory activity against histone deacetylase (HDAC) enzyme obtained from H1299 human lung carcinoma cell lysates
NCI-H1299 = assay: Inhibitory activity against H1299 human lung carcinoma cell growth; format: functional, cell-based
Mus musculus [1] = assay: Compound was tested in vivo for efficacy in athymic mice bearing HCT116 subcutaneous tumor xenografts at a dose of 30 mg/kg and change in the body weight of the mouse was evaluated; format: functional
Method in brief: (§1)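 Female outbred athymic nu/nu mice, ≈10⁶ HCT116 cells injected sc in right axillary region under anesthesia; treatment began when tumors ≈100 mm³ (day 13 post-implant), groups of eight balanced on tumor volume. Compound given iv as lactate salt in 10% DMSO/D5W, qd 5×/week for 15 doses. Individual body weights recorded once weekly; % change from start reported.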

Mus musculus [2] = assay: Compound was tested in vivo for maximum tolerated dose (MTD) that resulted in no deaths when administered intravenously for five days; format: functional
Method in brief: (§2)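 Athymic mice, four per group, dosed iv once daily for five consecutive days, up to a maximum of 200 mg/kg/day. Compound given as the lactate salt in 10% DMSO in 5% dextrose/water (final DMSO 10%). MTD taken as the highest dose that caused no deaths.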

HCT-116 = assay: Inhibitory activity against HCT116 human colon cell growth; format: functional, cell-based
Mus musculus [3] = assay: Ratio of the change in tumor volume of treated animals to the change in tumor volume of control animals at a dose of 30 mg/kg; format: functional
Method in brief: (§3)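 HCT116 sc xenografts (≈10⁶ cells) in female athymic nude mice, eight per group, treated from ≈100 mm³ tumors with iv lactate salt in 10% DMSO/D5W qd 5×/week for 10 or 15 doses. Tumors measured weekly; % T/C = change in treated tumor volume over change in vehicle-control tumor volume; one-tailed Student's t-test.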

Mus musculus [4] = assay: Compound was tested in vivo for efficacy in athymic mice bearing HCT116 subcutaneous tumor xenografts at a dose of 25 mg/kg and change in the body weight of the mouse was evaluated; format: functional
Mus musculus [5] = assay: Compound was tested in vivo for efficacy in athymic mice bearing HCT116 subcutaneous tumor xenografts at a dose of 10 mg/kg and change in the body weight of the mouse was evaluated; format: functional; settings: route intravenous; method in brief: as §1
Mus musculus [6] = assay: Compound was tested in vivo for efficacy in athymic mice bearing HCT116 subcutaneous tumor xenografts at a dose of 50 mg/kg and change in the body weight of the mouse was evaluated; format: functional; settings: route intravenous; method in brief: as §1
Mus musculus [7] = assay: Ratio of number of deaths of mice to the number of mice tested was determined at a dose of 10 mg/kg; dead/total = 0 / 8; format: functional
Method in brief: (§4)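 Female outbred athymic nu/nu mice, eight per group, carrying subcutaneous right-axillary HCT116 (≈10⁶ cells) or A549 (≈10⁷ cells) xenografts, started treatment at ≈100 mm³ tumour volume. Drug given as lactate salt in 10% DMSO/D5W, iv qd 5×/week for 15 doses. Body weights and tumours recorded weekly; deaths counted per group as dead/total.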

Mus musculus [8] = assay: Ratio of the change in tumor volume of treated animals to the change in tumor volume of control animals at a dose of 50 mg/kg; format: functional; method in brief: as §3
Mus musculus [9] = assay: Ratio of the change in tumor volume of treated animals to the change in tumor volume of control animals at a dose of 10 mg/kg; format: functional; method in brief: as §3
Mus musculus [10] = assay: Compound was tested in vivo for efficacy in athymic mice bearing HCT116 subcutaneous tumor xenografts at a dose of 100 mg/kg and change in the body weight of the mouse was evaluated; format: functional; settings: route intravenous; method in brief: as §1
Mus musculus [11] = assay: Ratio of the change in tumor volume of treated animals to the change in tumor volume of control animals at a dose of 25 mg/kg; format: functional; method in brief: as §3
Mus musculus [12] = assay: Ratio of the change in tumor volume of treated animals to the change in tumor volume of control animals at a dose of 100 mg/kg; format: functional; method in brief: as §3
Mus musculus [13] = assay: Ratio of number of deaths of mice to the number of mice tested was determined at a dose of 50 mg/kg; dead/total = 0 / 8; format: functional; method in brief: as §4
Mus musculus [14] = assay: Ratio of number of deaths of mice to the number of mice tested was determined at a dose of 100 mg/kg; dead/total = 0 / 8; format: functional; method in brief: as §4
Mus musculus [15] = assay: Compound was tested for efficacy in athymic mice bearing HCT116 subcutaneous tumor xenografts at a dose of 50 mg/kg and change in the body weight of the mouse was evaluated; format: functional; method in brief: as §1
Mus musculus [16] = assay: Compound was tested for maximum tolerated dose (MTD) that resulted in no deaths when administered intravenously for five days; format: functional; method in brief: as §2
Mus musculus [17] = assay: Ratio of the change in tumor volume of treated animals to the change in tumor volume of control animals at a dose of 20 mg/kg; format: functional; method in brief: as §3
Mus musculus [18] = assay: Compound was tested in vivo for efficacy in athymic mice bearing HCT116 subcutaneous tumor xenografts at a dose of 20 mg/kg and change in the body weight of the mouse was evaluated; format: functional; method in brief: as §1
Mus musculus [19] = assay: Compound was tested for efficacy in athymic mice bearing HCT116 subcutaneous tumor xenografts at a dose of 10 mg/kg and change in the body weight of the mouse was evaluated; format: functional; method in brief: as §1
Mus musculus [20] = assay: Ratio of the change in tumor volume of treated animals to the change in tumor volume of control animals at a dose of 45 mg/kg; format: functional; method in brief: as §3
Mus musculus [21] = assay: Compound was tested for efficacy in athymic mice bearing HCT116 subcutaneous tumor xenografts at a dose of 45 mg/kg and change in the body weight of the mouse was evaluated; format: functional
Mus musculus [22] = assay: Compound was tested for efficacy in athymic mice bearing HCT116 subcutaneous tumor xenografts at a dose of 75 mg/kg and change in the body weight of the mouse was evaluated; format: functional
Mus musculus [23] = assay: Ratio of the change in tumor volume of treated animals to the change in tumor volume of control animals at a dose of 75 mg/kg; format: functional; method in brief: as §3

Compound | IC50 (Histone deacetylase) | IC50 (NCI-H1299) | IC50 (HCT-116) | further results
O=C(/C=C/c1ccc(CNCCc2cnc3ccccc3c2)cc1)NO | 67 nM | 500 nM | 40 nM | Body weight change (Mus musculus [1]): -5.4%; MTD (Mus musculus [2]): 30 mg/kg; T/C (Mus musculus [3]): 77%
O=C(/C=C/c1ccc(CNCCCc2c[nH]c3ccccc23)cc1)NO | 53 nM | 1000 nM | 100 nM | 
O=C(/C=C/c1ccc(CNCCc2c[nH]c3ccc(F)cc23)cc1)NO | 14 nM | 310 nM | 30 nM | Body weight change (Mus musculus [4]): -6.6%; Body weight change (Mus musculus [5]): -6.4%; Body weight change (Mus musculus [6]): -1.7%; Ratio (Mus musculus [7]): 0; T/C (Mus musculus [8]): 13%; T/C (Mus musculus [9]): 40%; Body weight change (Mus musculus [10]; 100 mg/kg): 6.7% and 7.5%; MTD (Mus musculus [2]): 100 mg/kg; T/C (Mus musculus [11]): 19%; T/C (Mus musculus [12]; 100 mg/kg): 16% and 8%; Ratio (Mus musculus [13]): 0; Ratio (Mus musculus [14]): 0
O=C(/C=C/c1ccc(CNCCc2coc3ccccc23)cc1)NO | 16 nM | 180 nM | 30 nM | Body weight change (Mus musculus [6]): 0.5%; T/C (Mus musculus [8]): 49%; MTD (Mus musculus [2]): 50 mg/kg
CC(Cc1c[nH]c2ccccc12)NCc1ccc(/C=C/C(=O)NO)cc1 (stereo not drawn) | 24 nM | 410 nM | 20 nM | 
COc1ccccc1NCCNCc1ccc(/C=C/C(=O)NO)cc1 | 111 nM | 2160 nM | 170 nM | 
O=C(/C=C/c1ccc(CNCc2c[nH]c3ccccc23)cc1)NO | 59 nM | 2200 nM | 160 nM | 
CC(NCCc1c[nH]c2ccccc12)c1ccc(/C=C/C(=O)NO)cc1 (stereo not drawn) | 23 nM | 480 nM | 15 nM | 
O=C(/C=C/c1ccc(CN2CCC(c3c[nH]c4ccccc34)CC2)cc1)NO | 53 nM | 900 nM | 110 nM | 
O=C(/C=C/c1ccc(CNCCOc2ccccc2)cc1)NO | 69 nM | 1530 nM | 160 nM | 
O=C(/C=C/c1ccc(CNCCCn2c3ccccc3c3ccccc32)cc1)NO | 79 nM | 1100 nM | 160 nM | 
O=C(/C=C/c1ccc(CNCCc2c[nH]c3ccc(OCc4ccccc4)cc23)cc1)NO |  | 65 nM | 40 nM | Body weight change (Mus musculus [15]): -3%; T/C (Mus musculus [8]): 45%; MTD (Mus musculus [16]): 50 mg/kg
O=C(/C=C/c1ccc(CNCCc2cn(CC3CC3)c3ccccc23)cc1)NO | 84 nM | 250 nM | 30 nM | T/C (Mus musculus [17]): 81%; MTD (Mus musculus [2]): 20 mg/kg; Body weight change (Mus musculus [18]): -0.9%
COc1ccc2[nH]cc(CCNCc3ccc(/C=C/C(=O)NO)cc3)c2c1 | 14 nM | 580 nM | 30 nM | Body weight change (Mus musculus [4]): -5.5%; Body weight change (Mus musculus [5]): -4.6%; Body weight change (Mus musculus [6]): -8.1%; Ratio (Mus musculus [7]): 0; T/C (Mus musculus [8]): 24%; T/C (Mus musculus [9]): 64%; Body weight change (Mus musculus [10]; 100 mg/kg): 7.4% and 12%; MTD (Mus musculus [2]): 100 mg/kg; T/C (Mus musculus [11]): 38%; T/C (Mus musculus [12]; 100 mg/kg): 9% and 22%; Ratio (Mus musculus [13]): 0; Ratio (Mus musculus [14]): 0
O=C(/C=C/c1ccc(CNCCc2cc3ccccc3[nH]2)cc1)NO | 46 nM | 540 nM | 40 nM | 
Cc1nc2ccccc2n1CCNCc1ccc(/C=C/C(=O)NO)cc1 | 38 nM | 2750 nM | 200 nM | 
CC(C)N(CCc1c[nH]c2ccccc12)Cc1ccc(/C=C/C(=O)NO)cc1 |  | 30 nM |  | Body weight change (Mus musculus [4]): -4.1%; MTD (Mus musculus [2]): 25 mg/kg; T/C (Mus musculus [11]): 29%
O=C(/C=C/c1ccc(NCCCc2c[nH]c3ccccc23)cc1)NO | 262 nM | 820 nM | 480 nM | 

Compound | IC50 (Histone deacetylase) | IC50 (NCI-H1299) | IC50 (HCT-116) | further results
O=C(/C=C/c1ccc(CN(CCc2c[nH]c3ccccc23)C2CCCCC2)cc1)NO | 20 nM | 40 nM | 17 nM | 
O=C(/C=C/c1ccc(CNCCCCc2c[nH]c3ccccc23)cc1)NO | 37 nM | 480 nM | 30 nM | 
O=C(/C=C/c1ccc(CN(CCOC(=O)NCc2ccoc2)CCc2c[nH]c3ccccc23)cc1)NO | 370 nM | 180 nM | 15 nM | 
O=C(/C=C/c1ccc(CN(CCCc2ccccc2)Cc2ccccn2)cc1)NO | 278 nM | 2740 nM | 740 nM | 
O=C(/C=C/c1ccc(CNCc2cc3ccccc3[nH]2)cc1)NO | 51 nM | 940 nM | 50 nM | 
O=C(/C=C/c1ccc(CN2CCc3c([nH]c4ccccc34)C2)cc1)NO | 118 nM | 2900 nM | 430 nM | 
O=C(/C=C/c1ccc(CNCCn2c3ccccc3c3ccccc32)cc1)NO | 66 nM | 100 nM | 10 nM | Body weight change (Mus musculus [19]): -3.7%; T/C (Mus musculus [9]): 85%; MTD (Mus musculus [16]): 10 mg/kg
O=C(/C=C/c1ccc(CN(CCCc2ccccc2)Cc2cccnc2)cc1)NO | 164 nM | 1700 nM | 420 nM | 
O=C(/C=C/c1ccc(CNCCCc2ccccc2)cc1)NO | 150 nM | 800 nM | 50 nM | T/C (Mus musculus [20]): 86%; MTD (Mus musculus [16]): 45 mg/kg; Body weight change (Mus musculus [21]): -3.1%
O=C(/C=C/c1ccc(CNCCc2ccc3c(c2)OCO3)cc1)NO | 30 nM | 500 nM | 50 nM | 
O=C(/C=C/c1ccc(CN(CCc2c[nH]c3ccccc23)C(CO)CO)cc1)NO | 52 nM | 2500 nM | 160 nM | 
Cn1cc(CCNCc2ccc(/C=C/C(=O)NO)cc2)c2ccccc21 | 23 nM | 170 nM | 10 nM | Body weight change (Mus musculus [22]): -3.2%; MTD (Mus musculus [16]): 75 mg/kg; T/C (Mus musculus [23]): 15%
O=C(/C=C/c1ccc(CN[C@H](CO)Cc2c[nH]c3ccccc23)cc1)NO | 27 nM | 810 nM | 50 nM | 
O=C(/C=C/c1ccc(CNCCc2c[nH]c3ccccc23)cc1)NO |  | 400 nM |  | Body weight change (Mus musculus [4]): -7%; Body weight change (Mus musculus [5]): -10.2%; Body weight change (Mus musculus [6]): -7.3%; T/C (Mus musculus [8]): 13%; T/C (Mus musculus [9]): 56%; Body weight change (Mus musculus [10]): -9.4%; MTD (Mus musculus [2]): 100 mg/kg; T/C (Mus musculus [11]): 40%; T/C (Mus musculus [12]): 17%
O=C(/C=C/c1ccc(CN(CCO)CCc2cnc3ccccc3c2)cc1)NO | 24 nM | 530 nM | 40 nM | Body weight change (Mus musculus [6]): 3.1%; T/C (Mus musculus [8]): 78%; MTD (Mus musculus [2]): 50 mg/kg
Nc1ccccc1NC(=O)c1ccc(CNC(=O)OCc2ccccc2)cc1 | > 10000 nM | 6820 nM | 670 nM | 
O=C(/C=C/c1ccc(CN[C@@H](CO)Cc2c[nH]c3ccccc23)cc1)NO | 40 nM | 750 nM | 40 nM | 
O=C(/C=C/c1ccc(CN(CCc2c[nH]c3ccccc23)Cc2ccccc2)cc1)NO | 85 nM | 2060 nM | 120 nM | 
